High-throughput results from PubChem BioAssay.
CHRM4 PAM = positive allosteric modulators of human muscarinic M4 receptor; P08173; CHO-K1 hM4/Gqi5, Fluo-8 calcium fluorescence, ACh EC20; 0% = ACh EC20, 100% = maximal ACh; activation, % at 3 µM; 360,000 compounds, 0.4% hits; AID 624126;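 active = activation above its plate's cutoff, the mean activation of sample wells plus 3 SD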
CHRM4 agonist = CHRM4 agonism in calcium assay; activation, % at 3 µM; CHO-K1 hM4/Gqi5, Fluo-8 calcium fluorescence; vehicle 0%, full acetylcholine response 100%; 360,000 compounds, 0.14% hits; P08173;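 active = activation above the run mean over all test wells plus 3 SD, cut at about 32% in these data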;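 note: peak over basal fluorescence ratio per well then scaled between controls; 0% = DMSO wells and 100% = acetylcholine at EC100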
M5 ag = CHRM5 agonism in calcium assay; 360,000 compounds, 0.19% hits; CHO-K1 hM5 cells, Fluo-8 calcium fluorescence; 0% DMSO wells, 100% maximal acetylcholine response; P08912; activation, % at 3 µM;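 active = activation above the run's mean over test compounds plus 3 SD, cut at about 23% in these data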;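 note: signal is peak over basal fluorescence ratio across the kinetic read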
CHRM4 antagonist = CHRM4 antagonism in calcium assay; AID 624125; 360,000 compounds, 0.73% hits; inhibition, % at 3 µM; CHO-hM4 cells, ACh EC80, Fluo-8 calcium fluorescence;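 active = inhibition above its plate's cutoff, the mean inhibition of sample wells plus 3 SD, cut at about 27% in these data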;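 note: 0% = acetylcholine EC80 with DMSO and 100% = DMSO without agonist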
M5 PAM = positive allosteric modulators of human muscarinic M5 receptor; P08912; CHO-K1 hM5, Fluo-8 calcium, ACh EC20 PAM; 0% = ACh EC20, 100% = ACh EC100; activation, % at 3 µM; 360,000 compounds, 0.3% hits; AID 624038;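 active = activation above the run cutoff, the mean activation of all test compounds plus 3 SD, cut at about 18% in these data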
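Assay system – human M5 receptor in CHO-K1 cells · Read-out – % activation, ACh-normalized · Technique – Fluo-8 calcium fluorescence · Dosing – single-point, 3 µM nominal · Incubation – Fluo-8 loading 80 min at 37 °C plus 30 min room temperature · Repeats – singlicate, one well per test compound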
M5 antag = antagonists of human muscarinic M5 receptor (CHRM5). 360,000 compounds, 0.59% hits. CHO-hM5 cells, Fluo-8 calcium fluorescence, ACh EC80. inhibition, % at 3 µM. AID 624040;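 active = inhibition above a per-plate cutoff, the mean of that plate's test compounds plus 3 SD, cut at about 27% in these data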;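 note: 0% = acetylcholine EC80 with DMSO and 100% = DMSO without agonist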
Starred values were filed as active, the others as inactive. Hits are enriched below; roughly 1.9% of the tested compounds scored in any of these assays.

SMILES	CHRM4 PAM	CHRM4 agonist	M5 ag	CHRM4 antagonist	M5 PAM	M5 antag
Cc1noc(C)c1COc1ccc(CC(=O)NCCc2ccccn2)cc1	-2.7	0.8	-4.3	7.2	3.6	-0.4
CC[N+](C)(C)CC/C=C1/c2ccccc2Sc2ccc(Cl)cc21	-17.1	0.8	-20.3	96.4*	-34.9	99.3*
CNC(=O)C(=O)Nc1nc(C23CC4CC(CC(C4)C2)C3)cs1	2.8	1.2	-3.6	0.5	19.1*	-9.1
CC(=O)C1=C(O)C(=O)N(c2ccc(C(=O)O)cc2)C1c1ccc([N+](=O)[O-])cc1 (stereo not given)	2.1	0.2	-2.0	4.5	-2.9	9.9
O=c1[nH]c(C2CCN(S(=O)(=O)c3ccccc3)CC2)nc2c1nnn2Cc1ccc2c(c1)OCCO2	-11.2	-1.3	-5.5	95.1*	4.7	2.4
COc1ccc(C(=O)Oc2ccc3oc(=O)sc3c2)cc1	-22.8	5.2	0.7	57.6*	-0.6	8.6
Cc1cc(-c2csc(NC(=O)c3ccc(C#N)cc3)n2)c(C)n1Cc1ccco1	24.7*	1.3	2.9	15.3	6.5	6.7
O=c1c(Cl)c(Cl)cnn1Cc1nnc(-c2ccccc2Br)o1	-24.5	119.6*	80.3*	98.9*	-21.1	100.5*
CC(=O)Nc1cc(-c2ccoc2)cn2c(-c3ccccc3)cnc12	2.0	2.8	0.2	-7.4	-4.1	1.8
Cc1ccccc1OCCC(=O)Nc1cc(S(=O)(=O)N2CCCCC2)ccc1N1CCN(C)CC1	-9.3	55.9*	12.9	21.0	-5.4	7.4
Cc1ccc(NC(=S)NCCO)c(C)c1	16.3*	0.7	-2.8	10.7	5.7	-3.3
CSC1=NSC2=NC(=O)/C(=C\c3cccs3)C(=N)N12	-1.2	1.5	4.5	2.8	-0.4	-1.8
C[C@@H](CN1CCC[C@H]1CN1C(N)=NC[C@@H]1Cc1ccccc1)N1C[C@@H](Cc2ccccc2)N(CCc2ccc(Cl)c(Cl)c2)C1=N	-16.2	1.0	-11.6	18.3	-39.3	38.8*
C=CC1CN2CCC1CC2C(O)c1ccnc2ccc(OC)cc12 (stereo not given)	-4.9	-0.7	-1.3	-4.6	-2.1	10.8
COc1ccc(/C=C(/NC(=O)c2ccco2)C(=O)NCc2ccco2)cc1OC	25.5*	-1.6	-3.2	-9.5	-7.0	17.3
C[N+]1(C)CC[C@H](OC(=O)[C@@](O)(c2ccccc2)C2CCCC2)C1	-18.1	-0.2	-1.4	99.0*	-18.4	98.8*
Cc1cc(C)cc(OCC(O)CN2C(=O)NC(C)(C)C2=O)c1 (stereo not given)	4.9	1.6	2.5	-9.4	-3.5	-6.0
C=C1C2=C(C(=O)N1OC)[C@@H](O)[C@@](C)(O)[C@@H](CCCCC)O2	21.6*	0.0	1.2	-16.6	4.5	-5.4
O=c1c2ccccc2nc2n1CCN2Cc1ccc(Cl)cc1	-13.6	29.1	12.8	10.5	-19.2	28.8*
Cc1onc(-c2c(Cl)cccc2Cl)c1C(=O)N1CCc2ccccc21	-31.8	-0.6	-11.9	37.9*	-18.2	13.3
O=C(O)c1cccc(N2C(=O)c3cccc4c(Cl)ccc(c34)C2=O)c1	7.0	2.0	-1.9	1.0	-2.0	-3.9
CC(C)n1c(=O)[nH]c2ccccc21	1.4	1.1	1.4	1.6	-2.0	-1.3
CC(=O)O[C@]1(C(C)=O)CC[C@H]2[C@@H]3C=C(C)C4=CC(=O)CC[C@@H]4[C@H]3CC[C@@]21C	-9.7	1.1	-1.1	16.9	-5.6	5.6
CCOC(=O)C1CCN(CC(=O)Nc2cc(S(=O)(=O)N3CCOCC3)ccc2C)CC1	5.0	2.2	1.9	-10.5	19.4*	-6.4
CCN(CC)c1ccc(S(=O)(=O)N2CCOCC2)cc1NC(=O)COC(=O)/C=C/c1ccccc1	-12.8	19.1	-3.2	10.1	-37.1	19.9
c1ccc(COc2ccc(OCCCN3CCCC3)cc2)cc1	-24.6	4.0	-5.5	8.8	-17.0	8.6
